SMILES strings stand for the structures. Active and inactive are the calls of the source. The calls are words filed in the database; no cut-off is given here.

For orientation: Ki means the equilibrium dissociation constant of an inhibitor or competing ligand from its target.

Data set [1] has as its target Histone deacetylase 1 (Homo sapiens, UniProt Q13547). As to the kind of experiment: Inhibition of recombinant human C-terminal FLAG/His-tagged HDAC1 expressed in baculovirus-infected Sf21 insect cells using RHKK(Ac)AMC as substrate after 60 mins by fluorimeter.
In data set [2] the target is Histone deacetylase 3/Nuclear receptor corepressor 2 (HDAC3/NCoR2) (Homo sapiens, UniProt O15379). As to the kind of experiment: biochemical. Type of data set: cell-based.
Chain of Histone deacetylase 3/Nuclear receptor corepressor 2 (HDAC3/NCoR2) (O15379 whole entry): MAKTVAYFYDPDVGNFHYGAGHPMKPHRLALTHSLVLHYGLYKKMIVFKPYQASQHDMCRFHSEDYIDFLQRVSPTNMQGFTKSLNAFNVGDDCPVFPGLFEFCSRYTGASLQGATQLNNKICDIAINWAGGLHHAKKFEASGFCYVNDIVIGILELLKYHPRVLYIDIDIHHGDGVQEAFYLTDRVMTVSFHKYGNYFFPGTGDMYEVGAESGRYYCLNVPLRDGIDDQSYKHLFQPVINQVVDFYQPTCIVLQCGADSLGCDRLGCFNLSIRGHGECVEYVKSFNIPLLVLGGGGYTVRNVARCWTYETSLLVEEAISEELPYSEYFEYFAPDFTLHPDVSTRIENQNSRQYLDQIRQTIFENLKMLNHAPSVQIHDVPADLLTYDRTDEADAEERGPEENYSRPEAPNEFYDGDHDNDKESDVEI
Chain of Histone deacetylase 3/Nuclear receptor corepressor 2 (HDAC3/NCoR2) (Q9Y618 whole entry, further chain): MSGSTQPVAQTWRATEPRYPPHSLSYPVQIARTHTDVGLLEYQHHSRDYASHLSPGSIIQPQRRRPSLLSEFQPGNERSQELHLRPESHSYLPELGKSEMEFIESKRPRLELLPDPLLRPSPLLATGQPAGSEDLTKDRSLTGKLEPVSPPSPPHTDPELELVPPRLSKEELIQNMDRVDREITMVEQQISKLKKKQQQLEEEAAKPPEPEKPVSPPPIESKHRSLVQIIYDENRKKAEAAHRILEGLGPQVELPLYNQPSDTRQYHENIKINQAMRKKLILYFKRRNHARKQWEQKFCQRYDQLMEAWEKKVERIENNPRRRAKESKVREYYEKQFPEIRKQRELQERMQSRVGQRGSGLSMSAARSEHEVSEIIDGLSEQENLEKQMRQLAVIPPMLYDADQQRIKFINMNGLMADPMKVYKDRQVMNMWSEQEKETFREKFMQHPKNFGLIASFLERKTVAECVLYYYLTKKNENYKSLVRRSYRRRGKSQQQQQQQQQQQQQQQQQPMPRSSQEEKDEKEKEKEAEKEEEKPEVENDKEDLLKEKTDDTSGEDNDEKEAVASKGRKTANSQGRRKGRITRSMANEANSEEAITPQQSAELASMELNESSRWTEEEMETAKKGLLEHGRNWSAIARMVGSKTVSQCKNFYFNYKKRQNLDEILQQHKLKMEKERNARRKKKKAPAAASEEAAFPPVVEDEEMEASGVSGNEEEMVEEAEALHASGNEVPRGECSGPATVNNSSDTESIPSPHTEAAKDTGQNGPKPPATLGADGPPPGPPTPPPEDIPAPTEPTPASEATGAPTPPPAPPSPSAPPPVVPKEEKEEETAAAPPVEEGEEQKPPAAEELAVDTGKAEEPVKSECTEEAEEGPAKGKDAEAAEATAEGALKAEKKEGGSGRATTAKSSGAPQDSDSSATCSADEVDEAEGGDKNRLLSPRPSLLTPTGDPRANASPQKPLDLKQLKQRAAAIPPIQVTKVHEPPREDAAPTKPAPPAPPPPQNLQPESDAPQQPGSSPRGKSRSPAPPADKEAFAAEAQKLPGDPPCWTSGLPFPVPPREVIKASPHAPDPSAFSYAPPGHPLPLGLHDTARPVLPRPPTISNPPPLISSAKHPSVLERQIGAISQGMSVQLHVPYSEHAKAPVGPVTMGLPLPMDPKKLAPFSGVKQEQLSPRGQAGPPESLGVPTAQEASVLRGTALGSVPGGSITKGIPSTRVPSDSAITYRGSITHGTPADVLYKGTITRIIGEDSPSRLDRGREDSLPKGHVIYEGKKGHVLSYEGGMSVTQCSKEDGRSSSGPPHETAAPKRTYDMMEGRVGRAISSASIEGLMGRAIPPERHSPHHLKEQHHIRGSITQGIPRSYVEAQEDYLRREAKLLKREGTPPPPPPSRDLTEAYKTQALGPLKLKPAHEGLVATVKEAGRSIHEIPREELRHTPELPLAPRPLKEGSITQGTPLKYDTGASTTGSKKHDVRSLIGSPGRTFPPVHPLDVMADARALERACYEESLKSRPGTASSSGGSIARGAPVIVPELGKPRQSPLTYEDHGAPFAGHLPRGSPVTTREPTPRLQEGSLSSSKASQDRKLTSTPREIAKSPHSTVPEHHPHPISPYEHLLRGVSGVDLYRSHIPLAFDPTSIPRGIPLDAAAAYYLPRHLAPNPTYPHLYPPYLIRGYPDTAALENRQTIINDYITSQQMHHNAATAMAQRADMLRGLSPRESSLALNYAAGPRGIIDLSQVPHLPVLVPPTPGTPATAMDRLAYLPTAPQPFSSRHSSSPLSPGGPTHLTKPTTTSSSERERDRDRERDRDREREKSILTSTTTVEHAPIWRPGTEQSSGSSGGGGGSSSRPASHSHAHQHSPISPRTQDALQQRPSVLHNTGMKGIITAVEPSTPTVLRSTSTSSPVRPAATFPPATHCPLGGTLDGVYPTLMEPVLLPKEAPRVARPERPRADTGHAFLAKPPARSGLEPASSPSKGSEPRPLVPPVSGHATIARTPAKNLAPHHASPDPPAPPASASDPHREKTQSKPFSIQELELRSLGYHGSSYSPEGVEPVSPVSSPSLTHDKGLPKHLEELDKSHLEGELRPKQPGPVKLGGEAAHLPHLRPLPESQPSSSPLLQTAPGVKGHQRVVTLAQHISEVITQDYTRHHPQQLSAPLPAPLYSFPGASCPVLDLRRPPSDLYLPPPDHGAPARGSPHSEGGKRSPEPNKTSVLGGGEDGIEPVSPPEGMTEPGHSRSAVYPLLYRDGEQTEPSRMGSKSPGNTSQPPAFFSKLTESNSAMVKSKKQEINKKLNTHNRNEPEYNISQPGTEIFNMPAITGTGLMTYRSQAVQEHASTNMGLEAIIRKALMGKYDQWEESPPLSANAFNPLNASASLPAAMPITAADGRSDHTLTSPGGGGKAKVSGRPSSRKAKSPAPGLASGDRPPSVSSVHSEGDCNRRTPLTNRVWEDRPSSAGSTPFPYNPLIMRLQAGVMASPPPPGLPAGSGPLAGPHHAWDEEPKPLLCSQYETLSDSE
Data set [3] concerns the target T1, Polyamine deacetylase HDAC10 (Homo sapiens, UniProt Q969S8).
T1 sequence (Q969S8 whole entry): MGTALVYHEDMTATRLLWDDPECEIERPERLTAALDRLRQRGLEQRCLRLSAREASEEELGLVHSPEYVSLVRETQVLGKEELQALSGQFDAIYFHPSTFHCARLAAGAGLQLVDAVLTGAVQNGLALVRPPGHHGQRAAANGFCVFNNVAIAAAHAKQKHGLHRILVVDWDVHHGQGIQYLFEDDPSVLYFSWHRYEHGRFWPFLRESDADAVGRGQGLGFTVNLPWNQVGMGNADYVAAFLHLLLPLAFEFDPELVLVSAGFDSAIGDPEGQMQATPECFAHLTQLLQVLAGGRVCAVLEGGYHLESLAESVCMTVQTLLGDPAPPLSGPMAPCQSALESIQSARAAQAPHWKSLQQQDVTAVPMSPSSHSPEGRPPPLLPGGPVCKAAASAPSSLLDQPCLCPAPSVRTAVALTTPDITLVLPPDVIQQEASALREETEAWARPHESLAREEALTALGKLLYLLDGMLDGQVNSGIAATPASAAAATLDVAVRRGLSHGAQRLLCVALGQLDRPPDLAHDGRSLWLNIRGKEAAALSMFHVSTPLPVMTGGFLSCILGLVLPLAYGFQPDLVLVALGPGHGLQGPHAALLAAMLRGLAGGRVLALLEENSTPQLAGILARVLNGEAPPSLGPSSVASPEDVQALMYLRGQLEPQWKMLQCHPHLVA
As to the kind of experiment: Inhibition of recombinant human HDAC10 expressed in baculovirus-infected insect cells using fluorogenic peptide RHKKAc as substrate by fluorimeter.

Data set [4] addresses T2, Histone deacetylase 11 (Homo sapiens, UniProt Q96DB2).
T2 sequence (Q96DB2 whole entry): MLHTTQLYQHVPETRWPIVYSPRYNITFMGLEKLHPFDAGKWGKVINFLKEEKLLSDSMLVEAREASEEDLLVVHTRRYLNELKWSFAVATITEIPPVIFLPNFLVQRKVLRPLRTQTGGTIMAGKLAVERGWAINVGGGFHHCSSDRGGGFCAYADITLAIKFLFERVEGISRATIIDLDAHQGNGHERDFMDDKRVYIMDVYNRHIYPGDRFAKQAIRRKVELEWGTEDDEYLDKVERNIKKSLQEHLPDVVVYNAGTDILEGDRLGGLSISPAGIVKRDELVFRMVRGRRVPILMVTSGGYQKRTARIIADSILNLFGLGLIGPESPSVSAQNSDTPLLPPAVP
The data set is described as follows: Inhibition of recombinant human N-terminal His-tagged HDAC11 (1 to 347 residues) expressed in baculovirus-infected insect cells using RHKK(Ac)AMC as substrate by fluorimeter.

Data set [5] is described as follows: Inhibition of class 1 HDAC in human MV4-11 cells assessed as induction of histone hyperacetylation at 50 nM to 10 uM after 24 hrs by Western blot method. Type of data set: cell-based. Conditions: 0.05 µM. In a few lines:
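MV4-11 cells were exposed to the inhibitor, from 5 nM to 10 µM for 24 h or at 50 nM for 10 min to 48 h. Lysates were immunoblotted for acetylated tubulin, acetylated histone H3 and HDAC6. Acetyl-tubulin was quantified by densitometry normalised to HSP90. MS-275 at 5 µM for 24 h was the comparator. Blots are representative of at least two independent experiments.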

Data set [6] relates to HEL. As to the kind of experiment: Cell cycle arrest in human HEL cells at 5 to 1000 nM after 24 hrs by propidium iodide staining-based flow cytometric method. Type of data set: functional. Background: A flow cytometer gives signals particle by particle.
Data set [7] deals with Jurkat. As to the kind of experiment: Cell cycle arrest in human Jurkat cells at 5 to 1000 nM after 24 hrs by propidium iodide staining-based flow cytometric method. It is filed as functional.
For data set [8], the system named is Mus musculus. As to the kind of experiment: In vivo inhibition of HDAC6 in DBA/1J mouse assessed as induction of tubulin acetylation in liver at 0.6 mg […] by Western blot method. Type of data set: functional, organism-based.
Data set [9] deals with Mus musculus. As to the kind of experiment: Antiarthritic activity in DBA/1J mouse collagen-induced arthritis model assessed as reduction in paw thickness at 30 mg/kg, ip administered every morning for 1 week measured during compound dosing. Type of data set: functional, organism-based. The method, boiled down: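 Collagen type II-induced arthritis in mice, treated at 30 mg/kg versus vehicle. Clinical arthritis score and paw swelling were followed over time from the start of treatment until the end of the experiment.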

Data set [10] deals with Mus musculus. The data set is described as follows: Antiarthritic activity in DBA/1J mouse collagen-induced arthritis model assessed as loss of body weight at 30 mg/kg, ip administered every morning for 1 week measured during compound dosing. Type of data set: functional, organism-based.
Data set [11] has as its system Mus musculus. The data set is described as follows: Antiarthritic activity in DBA/1J mouse collagen-induced arthritis model assessed as decrease in cellular invasion at 30 mg/kg, ip administered every morning for 12 to 14 days. Type of data set: functional, organism-based. The method, boiled down: (§1)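 Collagen type II-induced arthritis in mice, treated at 30 mg/kg versus vehicle. Arthritic paws were assessed histologically for synovial inflammation, cellular invasion, cartilage degradation and bone erosion.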

Data set [12] deals with Mus musculus. The data set is described as follows: Toxicity in DBA/1J mouse collagen-induced arthritis model assessed as effect on red blood cell count at 30 mg/kg, ip administered every morning for 12 to 14 days measured post last dose relative to vehicle-treated control. Type of data set: organism-based. Conditions: in vivo.
Data set [13] deals with Mus musculus. The data set is described as follows: Toxicity in DBA/1J mouse collagen-induced arthritis model assessed as effect on white blood cell count at 30 mg/kg, ip administered every morning for 12 to 14 days measured post last dose relative to vehicle-treated control. Conditions: in vivo. Type of data set: organism-based.
Data set [14] relates to Mus musculus. The data set is described as follows: Antiarthritic activity in DBA/1J mouse collagen-induced arthritis model assessed as decrease in histological scores at 30 mg/kg, ip administered every morning for 12 to 14 days measured during compound dosing relative to vehicle-treated control. It is filed as functional. Also noted: scale not given: the % may be the effect or the level left. In a few lines: as §1

Chain of Histone deacetylase 1 (Q13547 whole entry): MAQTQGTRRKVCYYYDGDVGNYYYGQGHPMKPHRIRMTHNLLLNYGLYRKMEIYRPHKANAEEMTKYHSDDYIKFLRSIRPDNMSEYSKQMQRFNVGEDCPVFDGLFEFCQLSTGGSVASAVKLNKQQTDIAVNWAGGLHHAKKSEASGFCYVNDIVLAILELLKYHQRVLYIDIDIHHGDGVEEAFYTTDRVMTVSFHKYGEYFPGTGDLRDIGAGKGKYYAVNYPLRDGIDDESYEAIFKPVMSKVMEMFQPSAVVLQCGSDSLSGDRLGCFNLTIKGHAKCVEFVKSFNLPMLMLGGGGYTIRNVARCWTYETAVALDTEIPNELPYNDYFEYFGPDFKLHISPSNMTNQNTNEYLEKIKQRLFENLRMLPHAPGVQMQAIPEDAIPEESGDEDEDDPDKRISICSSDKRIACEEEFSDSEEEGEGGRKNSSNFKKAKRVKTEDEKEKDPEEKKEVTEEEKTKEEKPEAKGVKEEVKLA

Take `CN1C(=O)C2CN(Cc3c2c2ccccc2n3Cc2ccc(C(=O)NO)cc2)C1=O` (centres undefined): the Ki stood at 358 nM in [1], 306 nM in data set [2], 452 nM in [3] and 495 nM in data set [4]. Moreover, the “inhibition (INH)” value in [5] is given as “Not Active”. For the same molecule, the result in data set [6] and in data set [7] was inactive. The inhibition entry in data set [8] was “Active”. Besides, the outcome in [9], in data set [10] and in [11] was Active. For the same molecule, the Activity entry was “Non-Toxic” in data set [12], “Non-Toxic” in data set [13] and 50% in data set [14].

These data come from ChEMBL document CHEMBL4043295, “Marbostat-100 Defines a New Class of Potent and Selective Antiinflammatory and Antirheumatic Histone Deacetylase 6 Inhibitors” (J Med Chem, 2018).
